A selection: hits, their analogues and other compounds. The true share with any hit is near 1.8%.
CHRM4 antagonist: human M4 muscarinic receptor antagonists, primary screen, CHO cells, Fluo-8 calcium fluorescence. Muscarinic acetylcholine receptor M4 (Homo sapiens), P08173. CHO-hM4 cells, ACh EC80. inhibition, % at 3 µM. actives 0.73% (n = 360,000). AID 624125, 2012;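 active = inhibition above its plate's cutoff, the mean inhibition of sample wells plus 3 SD, cut at about 27% in these data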;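 note: 0% = acetylcholine EC80 with DMSO and 100% = DMSO without agonist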
CHRM5 PAM: human M5 muscarinic receptor positive allosteric modulators, primary screen, CHO-K1 cells, Fluo-8 calcium fluorescence; activation, % at 3 µM; Muscarinic acetylcholine receptor M5 (Homo sapiens), P08912; AID 624038, 2012; actives 0.3% (n = 360,000); CHO-K1 hM5, ACh EC20 PAM; 0% = ACh EC20, 100% = ACh EC100;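 active = activation above the run cutoff, the mean activation of all test compounds plus 3 SD, cut at about 18% in these data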
Target sequence (P08912 whole entry, looked up): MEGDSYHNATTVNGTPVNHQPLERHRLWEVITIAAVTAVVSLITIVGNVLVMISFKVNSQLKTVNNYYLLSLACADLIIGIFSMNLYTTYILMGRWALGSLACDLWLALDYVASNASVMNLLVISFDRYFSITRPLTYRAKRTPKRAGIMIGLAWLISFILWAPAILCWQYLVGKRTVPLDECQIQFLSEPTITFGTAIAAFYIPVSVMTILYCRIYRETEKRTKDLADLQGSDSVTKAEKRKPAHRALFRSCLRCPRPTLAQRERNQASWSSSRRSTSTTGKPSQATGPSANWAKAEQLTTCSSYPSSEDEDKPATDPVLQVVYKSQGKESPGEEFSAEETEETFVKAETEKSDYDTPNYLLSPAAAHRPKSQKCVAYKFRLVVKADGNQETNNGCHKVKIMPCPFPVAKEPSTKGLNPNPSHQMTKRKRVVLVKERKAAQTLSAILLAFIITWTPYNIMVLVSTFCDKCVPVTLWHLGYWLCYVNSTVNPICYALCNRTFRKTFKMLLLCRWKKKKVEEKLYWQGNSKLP
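System: CHO-K1 cell line with stable human muscarinic M5 receptor expression | Also added: EC20 acetylcholine as agonist stimulus | Compound: One concentration, 3 µM final (nominal) | Timing: Fluo-8 loading 80 min at 37 °C plus 30 min room temperature | Measured by: Fluo-8 calcium dye fluorescence, kinetic read | Read-out basis: % activation, ACh-normalized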
CHRM4 agonist: human M4 muscarinic receptor agonists, primary screen, CHO-K1 cells, Fluo-8 calcium fluorescence; activation, % at 3 µM; CHO-K1 hM4/Gqi5; vehicle 0%, full acetylcholine response 100%; actives 0.14% (n = 360,000); AID 624127, 2012; Muscarinic acetylcholine receptor M4 (Homo sapiens), P08173;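 active = activation above the run mean over all test wells plus 3 SD, cut at about 32% in these data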;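 note: peak over basal fluorescence ratio per well then scaled between controls; 0% = DMSO wells and 100% = acetylcholine at EC100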
M4 PAM: human M4 muscarinic receptor positive allosteric modulators, primary screen, CHO-K1 cells, Fluo-8 calcium fluorescence. actives 0.4% (n = 360,000). CHO-K1 hM4/Gqi5, ACh EC20; 0% = ACh EC20, 100% = maximal ACh. AID 624126, 2012. activation, % at 3 µM. Muscarinic acetylcholine receptor M4 (Homo sapiens), P08173;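 active = activation above its plate's cutoff, the mean activation of sample wells plus 3 SD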
CHRM5 antagonist: human M5 muscarinic receptor antagonists, primary screen, CHO cells, Fluo-8 calcium fluorescence | AID 624040, 2012 | CHO-hM5 cells, ACh EC80 | actives 0.59% (n = 360,000) | inhibition, % at 3 µM | Muscarinic acetylcholine receptor M5 (Homo sapiens), P08912;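 active = inhibition above a per-plate cutoff, the mean of that plate's test compounds plus 3 SD, cut at about 27% in these data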;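 note: 0% = acetylcholine EC80 with DMSO and 100% = DMSO without agonist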
CHRM5 agonist: human M5 muscarinic receptor agonists, primary screen, CHO-K1 cells, Fluo-8 calcium fluorescence; CHO-K1 hM5 cells; 0% DMSO wells, 100% maximal acetylcholine response; AID 624037, 2012; actives 0.19% (n = 360,000); activation, % at 3 µM;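 active = activation above the run's mean over test compounds plus 3 SD, cut at about 23% in these data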;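 note: signal is peak over basal fluorescence ratio across the kinetic read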
An asterisk follows results filed as active; ! = not active in a repeat.

Results for CCCCCCCCCC(=O)N[C@@H]1c2cc(OC)c(OC)cc2C[C@H]1O ?
CHRM4 antagonist: -12; CHRM5 PAM: 0; CHRM4 agonist: 6; M4 PAM: 3; CHRM5 antagonist: -7; CHRM5 agonist: 1

What do the screens show for `CCOC(=O)/C(=C\C=C1/Sc2cc(OCC)c(OCC)cc2N1CC)C(C)=O`?
CHRM4 antagonist: 12; CHRM5 PAM: -12; CHRM4 agonist: 20; M4 PAM: -5; CHRM5 antagonist: 13; CHRM5 agonist: 24*

What do the screens show for `COCCN(Cc1ccccc1)C(=O)C1CCN(S(=O)(=O)c2ccc3c(c2)OCCO3)CC1`?
CHRM4 antagonist: -6; CHRM5 PAM: -1; CHRM4 agonist: 4; M4 PAM: 2; CHRM5 antagonist: -2; CHRM5 agonist: 21

Results for Cc1cc(C(=O)N2CCCC(Nc3ccc(F)cc3)C2)c(C)o1 (stereo unspecified) ?
CHRM4 antagonist: -1; CHRM5 PAM: 5; CHRM4 agonist: 1; M4 PAM: 3; CHRM5 antagonist: 1; CHRM5 agonist: 2

How did COc1ccc(OC)c(C2C=C(C34CC5CC(CC(C5)C3)C4)NC(=S)N2)c1 (stereo unspecified) do in these assays?
CHRM4 antagonist: 43*; CHRM5 PAM: -11; CHRM4 agonist: -1; M4 PAM: -17; CHRM5 antagonist: 11; CHRM5 agonist: -3

How did COc1cccc(CNc2nc(NCc3ccccc3)nc3ccsc23)c1 do in these assays?
CHRM4 antagonist: 44*; CHRM5 PAM: -21; CHRM4 agonist: 58*; M4 PAM: -16; CHRM5 antagonist: 45*; CHRM5 agonist: 31*

What do the screens show for `CCOc1ccccc1NC(=O)COC(=O)COc1c(Cl)cc(Cl)c2ccc(C)nc12`?
CHRM4 antagonist: 3; CHRM5 PAM: 34*; CHRM4 agonist: 4; M4 PAM: 4; CHRM5 antagonist: 28*; CHRM5 agonist: 3

What do the screens show for `COC(=O)c1ccccc1NC(=O)CSc1nc(C)cc(C)n1`?
CHRM4 antagonist: -8; CHRM5 PAM: 12; CHRM4 agonist: 1; M4 PAM: -3; CHRM5 antagonist: -18; CHRM5 agonist: 4

How did CC(=O)N1CCN(C(=O)c2ccc(Cl)c(S(=O)(=O)N3CCCCCC3)c2)CC1 do in these assays?
CHRM4 antagonist: 4; CHRM5 PAM: 0; CHRM4 agonist: 1; M4 PAM: 5; CHRM5 antagonist: 7; CHRM5 agonist: 4

How did CC1CCN(S(=O)(=O)c2ccc(C(=O)Nc3nnc(-c4ccco4)o3)cc2)CC1 do in these assays?
CHRM4 antagonist: 2; CHRM5 PAM: 29*; CHRM4 agonist: 0; M4 PAM: 6; CHRM5 antagonist: -35; CHRM5 agonist: 1

Results for c1ccc(C(CN2CCCCC2)Oc2ccccn2)cc1 (stereo unspecified) ?
CHRM4 antagonist: 35*; CHRM5 PAM: -39; CHRM4 agonist: 3; M4 PAM: -17; CHRM5 antagonist: 24; CHRM5 agonist: -11

Results for Cc1oc(-c2cccs2)nc1CNC[C@H]1O[C@@H](n2cnc3c(N)ncnc32)[C@H](O)[C@@H]1O ?
CHRM4 antagonist: -14; CHRM5 PAM: 2; CHRM4 agonist: 1; M4 PAM: 1; CHRM5 antagonist: -8; CHRM5 agonist: 2

How did CCCC(C)C(=O)Nc1ncc(S(=O)(=O)c2ccc([N+](=O)[O-])cc2)s1 (stereo unspecified) do in these assays?
CHRM4 antagonist: 11; CHRM5 PAM: -4; CHRM4 agonist: 67*; M4 PAM: -7; CHRM5 antagonist: 10; CHRM5 agonist: 49*

Results for COCC(C)NC(=S)Nc1ccccc1[N+](=O)[O-] (stereo unspecified) ?
CHRM4 antagonist: -1; CHRM5 PAM: 20*; CHRM4 agonist: 1; M4 PAM: 5; CHRM5 antagonist: -12; CHRM5 agonist: 5

How did Nc1nc(CN2CCN(C(=O)c3ccco3)CC2)nc(Nc2cccc(Cl)c2)n1 do in these assays?
CHRM4 antagonist: -10; CHRM5 PAM: 0; CHRM4 agonist: 10; M4 PAM: -3; CHRM5 antagonist: 10; CHRM5 agonist: 7

Results for N#Cc1ccc(-c2ccc(F)cc2)nc1Oc1ccc(Cl)c(Cl)c1 ?
CHRM4 antagonist: -2; CHRM5 PAM: 1; CHRM4 agonist: 1; M4 PAM: 33*; CHRM5 antagonist: 2; CHRM5 agonist: -3

How did CC(C)Oc1cccc(C(=O)NC(=S)Nc2ccc(N3CCN(C)CC3)cc2)c1 do in these assays?
CHRM4 antagonist: 39*; CHRM5 PAM: -36; CHRM4 agonist: 7; M4 PAM: -54; CHRM5 antagonist: 15; CHRM5 agonist: -19

Results for O=C(CN(Cc1cccs1)C(=O)CCC(=O)Nc1ccccn1)NCc1ccccc1 ?
CHRM4 antagonist: -1; CHRM5 PAM: -17; CHRM4 agonist: 5; M4 PAM: -1; CHRM5 antagonist: 16; CHRM5 agonist: -1

Results for Cc1ccc(-n2ncc3c2CC(C)(C)CC3NC(=O)C2CCOCC2)cc1 (stereo unspecified) ?
CHRM4 antagonist: -3; CHRM5 PAM: 3; CHRM4 agonist: 0; M4 PAM: 1; CHRM5 antagonist: -21; CHRM5 agonist: -1

How did O=C(Cc1ccc(NC(=O)C2CCN(C(=O)c3ccccc3)CC2)cc1)Nc1cccc(C(=O)N2CCCCC2)c1 do in these assays?
CHRM4 antagonist: -5; CHRM5 PAM: 1; CHRM4 agonist: 1; M4 PAM: 1; CHRM5 antagonist: -2; CHRM5 agonist: 2

Results for c1coc(Cn2c(SCc3nc4ccccc4[nH]3)nnc2-c2cnccn2)c1 ?
CHRM4 antagonist: 6; CHRM5 PAM: -6; CHRM4 agonist: 3; M4 PAM: -1; CHRM5 antagonist: 3; CHRM5 agonist: 1

How did O=C(CCc1ccccc1)NC(=S)Nc1ccccc1[N+](=O)[O-] do in these assays?
CHRM4 antagonist: -3; CHRM5 PAM: 4; CHRM4 agonist: 3; M4 PAM: -1; CHRM5 antagonist: -12; CHRM5 agonist: -5

What do the screens show for `Cc1cccc(C)c1NC(=O)CS(=O)CC(=O)NCC1OCCc2ccccc21` (stereo unspecified)?
CHRM4 antagonist: -6; CHRM5 PAM: 23*; CHRM4 agonist: 1; M4 PAM: 8; CHRM5 antagonist: 4; CHRM5 agonist: 2

How did CCOc1cc(C(=O)NCC(C)CN(C)C)cc(OCC)c1OCC (stereo unspecified) do in these assays?
CHRM4 antagonist: 7; CHRM5 PAM: -2; CHRM4 agonist: 0; M4 PAM: 1; CHRM5 antagonist: 6; CHRM5 agonist: -1

Results for Cc1cccc(NC(=O)c2ccc(OCc3c(C)noc3C)cc2)c1 ?
CHRM4 antagonist: 7; CHRM5 PAM: 2; CHRM4 agonist: 3; M4 PAM: -5; CHRM5 antagonist: 1; CHRM5 agonist: -5
